Bioassay records deposited in PubChem BioAssay by several laboratories.
XBP1 UPR activ: adaptive UPR (XBP1) activation. activation, % at 20 µM. CHO-XBP1 luciferase reporter, IRE1-XBP1 UPR activation, luminescence; percent of tunicamycin response, DMSO as zero. 330,000 compounds, 0.33% hits. AID 463104;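 active = versus positive control, 20 µM dose yields 30% or more activation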
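Material – CHO cell line with stable XBP1 luciferase reporter · Buffer or medium – F12 plus 10% FBS · Compound – single point, 20 µM final compound, 1% DMSO · Schedule – 16-18 h cell attachment at 37 °C, then 6 h compound exposure · Signal – Steady-Glo luminescence read · Benchmarks – high control tunicamycin 10 µg/mL final, low control DMSO vehicle only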
UPR CHOP act: apoptotic UPR (CHOP) activation; CHO-CHOP luciferase reporter, luminescence; percent of tunicamycin response over DMSO baseline; activation, % at 10 µM; 330,000 compounds, 0.34% hits; AID 449763;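 active = at 10 µM dose, activation of 40% or more, normalized to positive control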
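Assay system: CHO cells with stable CHOP pathway luciferase reporter; Buffer or medium: F12 plus 10% serum; Times: 16-18 h cell attachment, then 6 h compound exposure, 37 °C; Signal: luciferase luminescence; Read-out basis: percent activation relative to tunicamycin control; Control set: tunicamycin high control, DMSO low control.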
T cruzi inh: blocks replication of Trypanosoma cruzi; T. cruzi beta-gal in NIH3T3, luminescence, 90 h; inhibition, % (concentration not given with the values); 300,000 compounds, 1.4% hits;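 active = mean inhibition across valid replicates above about 55%, limit read from the data; inconclusive = mean below that limit but half or more replicates reach it; inactive = mean below it, under half of replicates reach it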;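 also: signal also drops with host cell toxicity which is not excluded here; higher percent means less beta-gal luminescence so fewer parasites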
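Incubation – ≥90 h infection period, 3 h prior cell attachment · System – NIH/3T3 fibroblasts plus reporter T. cruzi · Doses – compound pinned at 50 nL/well, DMSO · Read-out basis – percent inhibition of parasite-derived β-gal signal · Signal – luminescent β-galactosidase signal after 60 min lysis · Also added – 5000 T. cruzi trypomastigotes/well · Medium – Low-serum DMEM with 2% FBS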
CHOP inh: blocks CHOP induction under ER stress. CHO-K1 CHOP-promoter luciferase, tunicamycin-induced, 15-18 h. inhibition, % at 10 µM. 220,000 compounds, 3.8% hits. AID 2732;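 active = compounds that reduced the stress-induced luciferase reporter signal by more than about 70% of percent inhibition, limit read from the data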
Dynein transport: blocks dynein driven cargo transport along microtubules; 3617.4 mouse cells, GR-EGFP nuclear translocation imaging; test concentration mostly 20 µM; stimulated with dexamethasone, 1 µM; active compounds read low; z-score, hits read low; 220,000 compounds, 0.47% hits; AID 1381;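 active = plate z-score of nuclear minus cytoplasmic receptor signal below a set negative limit, without overly bright fluorescence or cell loss, cut at about -3.5 in these data, passing the limit was not always enough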;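 also: z-score of nuclear minus cytoplasmic ring GR-EGFP intensity difference per well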
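Buffer or medium: tet-free, stripped-serum medium; Also added: dexamethasone, 1.0 µM final; Technique: high-content fluorescence imaging after fixation; Times: 48 h induction, 1 h compound, 30 min dex at 37 °C; Read-out: per-cell GR-EGFP intensity, nucleus versus surrounding cytoplasmic ring, well-averaged.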
L major viab: inhibitors of Leishmania major promastigote growth; Leishmania major promastigotes, resazurin fluorescence viability; inhibition, % at 10 µM; 200,000 compounds, 9% hits; AID 1063; in the data active = inhibition above about 50%;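 also: promastigotes grown with compound for 44 hours at 28 °C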
Large screens that a line does not name were inactive. This excerpt belongs to a sample that is enriched for hits.

CCC(NC(=O)CN1CCN(C(=O)c2cccs2)CC1)c1ccc(C)cc1 (configuration not stated)	none (no result: T cruzi inh, CHOP inh, Dynein transport, L major viab)
Cc1ccc(-n2c(-c3ccccc3)cc(/C=N/NC(=O)CC#N)c2-c2ccccc2)cc1	T cruzi inh 65.4
COc1ccccc1C(=O)Nc1ccc(Cc2ccncc2)cc1	none
Cc1cccc(-n2nc(C(=O)c3ccco3)cc(-c3nc4ccccc4[nH]3)c2=N)c1	L major viab 100
c1ccc(Nc2c3c(nc4ccccc24)CCC3)cc1	L major viab 76
CSc1nnc(-c2ccccc2Cl)n1N	none
CCCCC[C@@H]1C=C(C(=O)O)[C@H](c2ccc(F)cc2)N1S(=O)(=O)c1ccc(C)cc1	none (no result: T cruzi inh, CHOP inh, Dynein transport, L major viab)
Cc1cc2nc(SCC(=O)N(C)C)c3c(c2cc1C)CCCC3	L major viab 93
CC(=O)Nc1ccc(S(=O)(=O)Nc2cccc(-n3c(C)nc4ccccc4c3=O)c2)cc1	none (no result: CHOP inh, Dynein transport, L major viab)
Cc1cccc(CN2CCC(Oc3ccc(C(=O)N4CCCC4)cc3)CC2)n1	none (no result: CHOP inh, Dynein transport, L major viab)
CC(=O)Nc1ccc(NC(=O)CCOc2ccccc2C)cc1	none (no result: CHOP inh, Dynein transport, L major viab)
CN(C)c1ccc(N/C=C/C(=O)c2ccccc2)cc1	CHOP inh 81, L major viab 100
CC(C)[C@H](NC(=O)c1ccccc1)C(=O)OCC(=O)Nc1ncc(Cl)cc1Cl	none (no result: T cruzi inh, CHOP inh, Dynein transport, L major viab)
Cc1cccc(NC(=O)CCS(=O)(=O)c2ccc3c(c2)NC(=O)CS3)n1	none (no result: CHOP inh, Dynein transport, L major viab)
Cc1ccccc1CNCc1cccnc1	none
CCN1CCN(CCOCCOc2ccccc2)CC1	none (no result: CHOP inh, Dynein transport, L major viab)
Cc1cc(N2CCOCC2)n2nc(-c3cccc(F)c3)cc2n1	none
COc1cccc(NC(=O)Cn2c(=O)c3c(ncn3Cc3ccccc3)n(Cc3ccccc3)c2=O)c1	L major viab 69
CCOC(=O)N1CCC(NC(=O)c2ccc3c(c2)sc2nc(-c4ccc(OC)cc4)cn23)CC1	none
COc1cc2nc(N3CCN(C(=O)OCc4ccccc4)C(C(=O)NC(C)(C)C)C3)nc(N)c2cc1OC (configuration not stated)	none (no result: XBP1 UPR activ, UPR CHOP act, T cruzi inh, Dynein transport, L major viab)
COc1ccc(Nc2nc(N3CCCC3)c3ccccc3n2)cc1	L major viab 100
O=C1/C(=C/c2cccnc2)Sc2ccccc21	L major viab 83
O=C1C(NS(=O)(=O)c2cccs2)=C(N2CCN(c3cccc(Cl)c3)CC2)C(=O)c2ccccc21	CHOP inh 72.7, L major viab 98.5
OC(CNCC1COc2ccccc2O1)COCc1cccs1 (configuration not stated)	L major viab 92
NNc1nc(-c2ccccc2)cs1	T cruzi inh 63, L major viab 90
CNCc1ccccc1OCc1ccc(F)cc1	none
O=C(Nc1ccc(Cl)cc1)N1CCCN(Cc2ccccc2F)C1	L major viab 57
Cc1ccc(S(=O)(=O)NCc2c(-c3ccccc3)c3cc(Cl)ccc3[nH]c2=O)cc1	CHOP inh 103
Cc1cc(OCCOCCNC(C)C)cc(C)c1Cl	L major viab 98.0
Cc1ccc(NC(=O)c2cc(C(=O)c3cc(Cl)ccc3O)cn(-c3ccc(C)cc3)c2=O)cc1	L major viab 99
COc1cccc(-n2c(SCC(=O)Nc3sc4c(c3C(N)=O)CCC4)nc3ccccc3c2=O)c1	T cruzi inh 59.5, L major viab 51.7
CC1CCN(CCCCOc2ccc(C(C)(C)C)cc2)CC1	none (no result: CHOP inh, Dynein transport, L major viab)
Cc1cccc(-c2nnc(SC(C)C(=O)N3CCOCC3)o2)c1 (configuration not stated)	none (no result: CHOP inh, Dynein transport, L major viab)
COc1ccc(CN(C(=O)c2nsc(Cl)c2Cl)C(C(=O)NC2CCCCC2)c2ccc(OC)cc2)cc1 (configuration not stated)	none
S=C(NCCCN1CCOCC1)NCCCN1CCOCC1	none
CCOC(=O)c1nnn(-c2ccc([N+](=O)[O-])cc2[N+](=O)[O-])c1C	T cruzi inh 96
COc1ccc(C(O)(C(=O)NNc2ccc(C)cc2)c2cccs2)cc1 (configuration not stated)	none
CN(C)CCN(C(=O)c1ccc(S(=O)(=O)N(C)c2ccccc2)cc1)c1nc2cc3c(cc2s1)OCO3	T cruzi inh 57 (no result: CHOP inh, Dynein transport, L major viab)
O=C(Cc1ccc([N+](=O)[O-])cc1)Nc1ccc(Cl)cc1	none
O=C(c1ccc2c(c1)OCO2)[C@@H]1[C@@H]2C(=O)N(C3CCCCC3)C(=O)[C@@H]2C2c3ccccc3C=CN21 (some centres not stated)	none (no result: XBP1 UPR activ, UPR CHOP act)
O=C(NC1CCCCC1)N1CCC(c2nc3ccc(Cl)cc3[nH]2)CC1	CHOP inh 78.8
CC(=O)c1ccc(N2CCN(C(=O)c3cc(-c4cccnc4)nc4ccc(Br)cc34)CC2)cc1	T cruzi inh 59.5
COc1ccc(-c2csc(-c3ccc(C(=O)O)cc3)n2)cc1	none
Cc1ccc2c(c1)c(C)c(C)n2CC(O)CN1CCCCC1C (configuration not stated)	none
COc1ccc(C)cc1NC(=O)c1cc(S(=O)(=O)N2CCCCC2)ccc1N1CCOCC1	none (no result: T cruzi inh, CHOP inh, Dynein transport, L major viab)
Cc1cc(C)c(S(=O)(=O)N(C2=NCCS2)S(=O)(=O)c2c(C)cc(C)cc2C)c(C)c1	L major viab 98
S=C(NCCc1ccccc1)N1CCc2ccccc2C1	L major viab 78
CCN(CC)c1ccc2c(O)cc(=O)oc2c1	none
CC1=C(C(=O)Nc2ccccc2)C(c2ccc(Cl)cc2)n2c(s/c(=C/c3cccc(OCC(=O)O)c3)c2=O)=N1 (configuration not stated)	none
O=C(Oc1ccc(C(=S)N2CCOCC2)cc1)c1ccc([N+](=O)[O-])cc1	none (no result: CHOP inh, Dynein transport, L major viab)
CC(C)CN1CCCC(N2CCN(c3cccc(Cl)c3)CC2)C1 (configuration not stated)	T cruzi inh 65 (no result: CHOP inh, Dynein transport, L major viab)
Cc1cccc(NC(=O)c2ccc([N+](=O)[O-])o2)c1C	L major viab 97
COc1cccc2[nH]c3c(N4CCC(C)CC4)ncnc3c12	L major viab 94
Cc1ccc(-c2cc(C(F)F)n3ncc(C(=O)N4CCc5ccccc5C4)c3n2)cc1	T cruzi inh 58
O=C(c1ccccc1NS(=O)(=O)c1cccc([N+](=O)[O-])c1)N1CCCC1	none (no result: CHOP inh, Dynein transport, L major viab)
COc1cc(NC(C)CCCN)c2ncccc2c1 (configuration not stated)	none (no result: CHOP inh, Dynein transport, L major viab)
O=C1c2cccc(OCC(=O)N3N=C(c4cccs4)CC3c3ccc(F)cc3)c2CCN1Cc1cccnc1 (configuration not stated)	L major viab 85
CCCc1nc2oc3c(NCCN4CCOCC4)ncnc3c2c2c1CCCC2	none (no result: CHOP inh, Dynein transport, L major viab)
CN(C)c1ccc(/C=C/C(=O)c2ccccc2O)cc1	none
CCOc1ccc(OCCOCCN2CCOCC2)cc1	L major viab 93.6
O=C(/C=C/Nc1ccccc1)c1ccccc1	none
O=C(COC(=O)CNS(=O)(=O)c1ccc(F)c(F)c1F)Nc1ccc(OC(F)F)cc1	L major viab 82
COc1ccccc1OCCNC(=O)C1CC(=O)N(c2ccc3c(c2)OCCO3)C1 (configuration not stated)	none (no result: CHOP inh, Dynein transport, L major viab)
Cc1ccc(S(=O)(=O)Cn2nnnc2C(C(C)C)N2CCN(c3nc4ccccc4s3)CC2)cc1 (configuration not stated)	T cruzi inh 56, L major viab 99
CCOc1ccc2nc(Nc3nc(CSc4nnnn4-c4ccccc4)cc(=O)[nH]3)nc(C)c2c1	L major viab 50
O=C(CNC(=O)c1cccs1)N=Nc1c(O)[nH]c2ccc([N+](=O)[O-])cc12	none (no result: CHOP inh, Dynein transport, L major viab)
